ChEMBL document CHEMBL3826928, “Incorporation of Phosphonate into Benzonaphthyridine Toll-like Receptor 7 Agonists for Adsorption to Aluminum Hydroxide” (J Med Chem, 2016)
Active and inactive are the calls of the source. No cut-off for these calls is given here.

Experiments:
Toll-like receptor 7 [1] = molecular target: T1, Toll-like receptor 7 (Homo sapiens, UniProt Q9NYK1); test: Agonist activity at TLR7 in human PBMC assessed as induction of IL-6 secretion in supernatant after 18 hrs
T1 sequence (Q9NYK1 whole entry): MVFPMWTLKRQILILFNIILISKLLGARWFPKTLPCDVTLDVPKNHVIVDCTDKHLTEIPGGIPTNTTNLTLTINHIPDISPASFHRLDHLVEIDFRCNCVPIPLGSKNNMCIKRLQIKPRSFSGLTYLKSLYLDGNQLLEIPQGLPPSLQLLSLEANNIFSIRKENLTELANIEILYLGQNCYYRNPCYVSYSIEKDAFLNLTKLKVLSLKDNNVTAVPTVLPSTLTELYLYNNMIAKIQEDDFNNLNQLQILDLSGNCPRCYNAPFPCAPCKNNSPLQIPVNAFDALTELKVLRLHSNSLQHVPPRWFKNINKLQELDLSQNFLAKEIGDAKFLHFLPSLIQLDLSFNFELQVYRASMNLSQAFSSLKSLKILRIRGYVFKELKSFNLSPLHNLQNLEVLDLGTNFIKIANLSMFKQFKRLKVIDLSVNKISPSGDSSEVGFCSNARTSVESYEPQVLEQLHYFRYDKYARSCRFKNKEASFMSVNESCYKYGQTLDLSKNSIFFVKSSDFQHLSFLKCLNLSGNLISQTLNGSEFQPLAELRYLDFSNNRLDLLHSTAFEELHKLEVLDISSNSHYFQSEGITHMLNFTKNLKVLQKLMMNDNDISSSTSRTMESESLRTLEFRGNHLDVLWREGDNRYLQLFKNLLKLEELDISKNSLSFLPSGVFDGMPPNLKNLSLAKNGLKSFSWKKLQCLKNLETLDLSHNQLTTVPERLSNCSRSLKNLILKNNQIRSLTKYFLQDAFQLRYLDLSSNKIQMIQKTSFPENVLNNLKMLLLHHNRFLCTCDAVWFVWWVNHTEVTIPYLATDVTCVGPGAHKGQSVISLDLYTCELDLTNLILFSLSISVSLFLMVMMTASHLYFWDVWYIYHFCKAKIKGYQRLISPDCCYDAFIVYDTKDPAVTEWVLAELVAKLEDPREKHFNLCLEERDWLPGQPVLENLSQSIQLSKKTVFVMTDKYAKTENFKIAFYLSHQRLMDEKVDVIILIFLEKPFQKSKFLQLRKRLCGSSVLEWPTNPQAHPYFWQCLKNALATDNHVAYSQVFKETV
In short: (§1)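 Isolated human PBMCs washed in PBS, resuspended in RPMI1640 with 10% heat-inactivated FBS, pyruvate, HEPES, at 1 × 10⁶ cells/mL. Compounds as in-situ sodium salts from 10 mM aqueous stocks, 3-fold 10-point dilutions from 30 μM.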

[2] = molecular target: T2, Toll-like receptor 8 (Homo sapiens) (UniProt Q9NR97); test: Agonist activity at human TLR8 expressed in HEK293 cells up to 30 uM incubated for 6 hrs by luciferase reporter gene assay relative to resiquimod; format: cell-based
T2 sequence (whole entry): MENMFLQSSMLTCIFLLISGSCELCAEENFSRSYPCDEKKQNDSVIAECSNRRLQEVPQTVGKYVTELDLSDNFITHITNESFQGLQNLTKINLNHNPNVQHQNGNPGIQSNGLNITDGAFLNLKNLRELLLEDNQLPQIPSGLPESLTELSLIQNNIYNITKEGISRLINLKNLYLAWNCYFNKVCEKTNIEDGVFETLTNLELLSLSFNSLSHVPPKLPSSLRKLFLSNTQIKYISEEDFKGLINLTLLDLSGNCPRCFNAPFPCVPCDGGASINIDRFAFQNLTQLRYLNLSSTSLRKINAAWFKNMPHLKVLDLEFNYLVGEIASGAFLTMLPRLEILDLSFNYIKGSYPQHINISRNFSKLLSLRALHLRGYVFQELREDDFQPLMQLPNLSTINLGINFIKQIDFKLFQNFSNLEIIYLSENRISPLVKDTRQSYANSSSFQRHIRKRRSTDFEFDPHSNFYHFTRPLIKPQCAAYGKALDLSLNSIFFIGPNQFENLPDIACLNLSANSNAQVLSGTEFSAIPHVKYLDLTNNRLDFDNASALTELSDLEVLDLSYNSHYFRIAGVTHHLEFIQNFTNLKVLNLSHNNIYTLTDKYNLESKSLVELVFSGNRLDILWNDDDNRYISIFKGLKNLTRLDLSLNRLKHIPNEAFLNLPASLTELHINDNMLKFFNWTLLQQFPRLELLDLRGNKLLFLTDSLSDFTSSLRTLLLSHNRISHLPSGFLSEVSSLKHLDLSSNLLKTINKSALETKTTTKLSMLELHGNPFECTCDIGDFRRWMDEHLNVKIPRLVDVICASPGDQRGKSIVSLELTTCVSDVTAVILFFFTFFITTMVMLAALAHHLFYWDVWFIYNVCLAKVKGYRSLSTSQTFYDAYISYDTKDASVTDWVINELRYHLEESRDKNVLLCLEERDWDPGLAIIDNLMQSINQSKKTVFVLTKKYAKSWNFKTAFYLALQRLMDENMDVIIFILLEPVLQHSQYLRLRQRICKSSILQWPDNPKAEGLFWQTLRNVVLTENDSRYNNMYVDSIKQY

Toll-like receptor 7 [3] = molecular target: T3, Toll-like receptor 7 (Mus musculus, UniProt P58681); test: Agonist activity at TLR7 in Balb/c mouse splenocytes assessed as induction of IL-6 secretion in supernatant after 18 hrs; format: cell-based
T3 sequence (P58681 whole entry): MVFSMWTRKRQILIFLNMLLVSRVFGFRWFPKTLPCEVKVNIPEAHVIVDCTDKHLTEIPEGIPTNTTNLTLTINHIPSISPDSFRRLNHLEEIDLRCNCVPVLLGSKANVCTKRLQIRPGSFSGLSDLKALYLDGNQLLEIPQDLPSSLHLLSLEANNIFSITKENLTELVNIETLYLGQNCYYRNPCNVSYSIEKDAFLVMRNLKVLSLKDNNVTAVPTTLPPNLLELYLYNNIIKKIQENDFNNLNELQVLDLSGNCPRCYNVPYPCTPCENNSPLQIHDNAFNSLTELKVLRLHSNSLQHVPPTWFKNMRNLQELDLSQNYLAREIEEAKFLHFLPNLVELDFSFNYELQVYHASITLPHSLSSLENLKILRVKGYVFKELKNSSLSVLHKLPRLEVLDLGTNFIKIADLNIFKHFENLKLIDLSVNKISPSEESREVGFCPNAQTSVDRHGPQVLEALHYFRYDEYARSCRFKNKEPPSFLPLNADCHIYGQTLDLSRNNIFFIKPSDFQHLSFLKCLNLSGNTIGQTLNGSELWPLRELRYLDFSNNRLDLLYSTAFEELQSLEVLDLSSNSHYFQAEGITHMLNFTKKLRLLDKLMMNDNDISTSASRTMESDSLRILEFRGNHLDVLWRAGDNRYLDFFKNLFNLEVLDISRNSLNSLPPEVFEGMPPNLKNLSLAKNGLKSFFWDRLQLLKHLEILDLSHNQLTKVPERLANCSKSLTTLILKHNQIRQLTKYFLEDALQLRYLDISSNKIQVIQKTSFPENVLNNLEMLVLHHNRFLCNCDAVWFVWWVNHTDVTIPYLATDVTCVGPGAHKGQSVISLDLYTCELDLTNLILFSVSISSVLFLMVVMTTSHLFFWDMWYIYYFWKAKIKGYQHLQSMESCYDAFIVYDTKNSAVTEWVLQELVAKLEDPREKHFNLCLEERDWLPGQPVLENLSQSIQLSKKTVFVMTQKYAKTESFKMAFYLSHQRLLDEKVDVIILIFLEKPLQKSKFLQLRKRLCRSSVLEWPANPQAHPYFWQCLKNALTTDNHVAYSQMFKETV
In short: (§2)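 Spleens from female BALB/c mice (6−10 weeks), single-cell suspension, RBC lysis; 5 × 10⁵ splenocytes per well in RPMI 1640 with 10% FCS, 2-ME. Compounds as sodium salts (1 equiv NaOH) from 10 mM water stocks, 3-fold 10-point dilutions from 30 μM.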

[4] = molecular target: T4, Toll-like receptor 7 (Mus musculus) (UniProt P58681); test: Agonist activity at TLR7 in Balb/c mouse splenocytes assessed as induction of IL-6 secretion in supernatant after 18 hrs relative to resiquimod; format: cell-based; in short: as §2
T4 sequence (whole entry): T3 sequence (P58681 whole entry)

[5] = molecular target: T5, Toll-like receptor 7 (Homo sapiens) (UniProt Q9NYK1); test: Agonist activity at TLR7 in human PBMC assessed as induction of IL-6 secretion in supernatant after 18 hrs relative to resiquimod; format: cell-based; in short: as §1
T5 sequence (whole entry): T1 sequence (Q9NYK1 whole entry)

[6] = molecular target: T5, Toll-like receptor 7 (Homo sapiens); test: Agonist activity at human TLR7 expressed in HEK293 cells incubated for 6 hrs by luciferase reporter gene assay relative to resiquimod; format: cell-based
In short: (§3)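 HEK293 stably carrying NF-κB-firefly luciferase reporter plus human TLR7 (best resiquimod-responding clone), maintained under puromycin/blasticidin. 25 000 cells per well in DMEM with 3% FCS.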

Toll-like receptor 7 [7] = molecular target: T1, Toll-like receptor 7; test: Agonist activity at human TLR7 expressed in HEK293 cells incubated for 6 hrs by luciferase reporter gene assay; format: cell-based; in short: as §3
[8] = molecular target: T4, Toll-like receptor 7 (Mus musculus); test: Agonist activity at TLR7 in Balb/c mouse splenocytes assessed as IL-6 level in supernatant after 18 hrs; format: cell-based; in short: as §2
[9] = molecular target: T5, Toll-like receptor 7 (Homo sapiens); test: Agonist activity at TLR7 in human PBMC assessed as IL-6 level in supernatant after 18 hrs; in short: as §1

`COc1ccc(CCc2cnc3c(N)nc4cc(CCP(=O)(O)O)ccc4c3c2)c(C)c1` was tested, and the EC50 (Toll-like receptor 7 [1]; read-out: EC50) was 400 nM, the Activity [2] was < 5% and the EC50 (Toll-like receptor 7 [3]) was 130 nM. For the same compound, the %max [4] was 124%.
For `COc1ccc(CCc2cnc3c(N)nc4cc(C(=O)C(F)(F)P(=O)(O)O)ccc4c3c2)c(C)c1`, the EC50 (Toll-like receptor 7 [1]; read-out: EC50) was 7800 nM, the Activity [2] was < 5% and the EC50 (Toll-like receptor 7 [3]) was 3400 nM. It also gave a %max [4] of 100%.
With `Cc1ccc2c(c1)nc(N)c1ncc(CCc3ccc(OCCOCCOCCP(=O)(O)O)cc3C)cc12` the %max [5] was 55%, the EC50 (Toll-like receptor 7 [1]; read-out: EC50) was 8200 nM and the Activity [2] was < 5%. It also gave an EC50 (Toll-like receptor 7 [3]) of 3600 nM, a %max [6] of 94% and an EC50 (Toll-like receptor 7 [7]) of 3.1 µM. For the same compound, the %max [4] was 83%.
For `COc1ccc(CCc2cnc3c(N)nc4cc(/C=C(\F)P(=O)(O)O)ccc4c3c2)c(C)c1`, the EC50 (Toll-like receptor 7 [1]; read-out: EC50) was 3400 nM, the Activity [2] was < 5% and the EC50 (Toll-like receptor 7 [3]) was 570 nM. It also gave a %max [4] of 220%.
For `Cc1ccc2c(c1)nc(N)c1ncc(CCc3ccc(OCCCC(F)(F)P(=O)(O)O)cc3C)cc12`, the EC50 (Toll-like receptor 7 [1]; read-out: EC50) was 1600 nM, the Activity [2] was < 5% and the EC50 (Toll-like receptor 7 [3]) was 3200 nM. For the same compound, the %max [4] was 47%.
For `Cc1cc(OCCCP(=O)(O)O)ccc1CCc1cnc2c(N)nc3cc(CCC(=O)O)ccc3c2c1`, the EC50 (Toll-like receptor 7 [1]; read-out: EC50) was 290 nM, the Activity [2] was < 5% and the EC50 (Toll-like receptor 7 [3]) was 310 nM. It also gave a %max [4] of 100%.
With `COc1ccc(CCc2cnc3c(N)nc4cc(/C=C/P(=O)(O)O)ccc4c3c2)c(C)c1` the EC50 (Toll-like receptor 7 [1]; read-out: EC50) was 1700 nM, the Activity [2] was < 5% and the EC50 (Toll-like receptor 7 [3]) was 2500 nM. For the same compound, the EC50 (Toll-like receptor 7 [7]) was 0.15 µM and the %max [4] was 81%.
`CCOCc1nc2c(N)nc3ccccc3c2n1CC(C)(C)O` gave an Activity [8] of 600 pg/mL and an Activity [9] of 12500 pg/mL.
For `COc1ccc(CCc2cnc3c(N)nc4cc(C(=O)P(=O)(O)O)ccc4c3c2)c(C)c1`, the “%max” value [5] was “inactive”, the EC50 (Toll-like receptor 7 [1]) was “Not Active” and the Activity [2] was < 5%. For the same compound, the EC50 (Toll-like receptor 7 [3]) was 14000 nM, the %max [6] was 112% and the EC50 (Toll-like receptor 7 [7]) was 5.6 µM. The %max [4] was 117%.
